A selection: hits, their analogues and other compounds. The true share with any hit is near 2.2%.
Myeloid diff 2: myeloid differentiation induction; ER-HoxA9 myeloid progenitors, lysozyme-GFP differentiation, flow cytometry; AID 624256; hit rate 1% among 360,000; calls only at 10 µM;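 active means normalized GFP-positive differentiation at or above the plate's own cutoff, the solvent-only control mean plus 3 SD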;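 further: cells exposed to compound for four days before flow analysis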
Granule exo inh: lytic granule exocytosis inhibition; TALL-104 LAMP-1 surface exposure, flow cytometry; cells stimulated with thapsigargin and PMA; inhibition, % at 10 µM; hit rate 0.66% among 360,000; AID 651702;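 active means inhibition above about 55%, limit read from the data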
HNF4A DNA FP: change in binding of human HNF4 alpha to DNA; HNF4a-FITC DNA binding, fluorescence polarization, 1 h; AID 1224865; activity change, % at 10 µM; hit rate 0.3% among 360,000; P41235; in the data active means activity change above about 30%, passing the limit was not always enough
CSN deneddyl inh: inhibitors of human CSN-mediated cullin deneddylation. AID 651999. Purified CSN, SCF-Nedd8-OG deneddylation, fluorescence polarization. hit rate 0.38% among 360,000. Q92905. inhibition, % at 12.5 µM;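 active means pattern-corrected inhibition above about 35%, with an unprinted fluorescence ratio check between 0.5 and 1.5, limit read from the data, passing the limit was not always enough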;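 further: 0% = enzyme with substrate and 100% = substrate without enzyme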
Target sequence (Q92905 whole entry, looked up, one chain of several): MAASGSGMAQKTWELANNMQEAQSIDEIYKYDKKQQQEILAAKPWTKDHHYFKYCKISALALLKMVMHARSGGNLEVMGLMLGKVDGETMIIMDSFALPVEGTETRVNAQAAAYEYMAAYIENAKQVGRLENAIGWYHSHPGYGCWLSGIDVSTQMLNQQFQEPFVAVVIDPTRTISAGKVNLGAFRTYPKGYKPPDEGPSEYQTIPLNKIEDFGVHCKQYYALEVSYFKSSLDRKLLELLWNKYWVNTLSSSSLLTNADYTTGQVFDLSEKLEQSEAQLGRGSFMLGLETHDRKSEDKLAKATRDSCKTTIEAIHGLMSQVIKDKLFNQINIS
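test system = HEK293T-derived human Csn5 enzyme | amount = 0.24 nM Csn5 enzyme, final concentration | medium = Tris/NaCl/DTT buffer, pH 7.5 | schedule = 90 min reaction at room temperature | signal = FP | evaluation = inhibition of Csn5 cleavage, % | compound dosing = single dose of 12.5 µM compound with 0.25% DMSO | probe or stimulus = 10 nM SCFSkp2-Nedd8OG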
Starred values were filed as active, the others as inactive; i = inactive; ? = inconclusive; . = no result shown; + = active, no number; ! = a repeat was not active.

SMILES | Myeloid diff 2 | Granule exo inh | HNF4A DNA FP | CSN deneddyl inh
Clc1ccc(-c2nc3ccccn3c2CN2CCOCC2)cc1 | + | -3 | -1 | 3
O=C(O)C1=C[C@H](c2csc3ccccc23)C[C@H](OCc2ccc(CO)cc2)O1 | i | 5 | 0 | 1
COc1cccc(OCC(O)CNC2CCCC2)c1 (centres undefined) | i | 2 | 2 | 1
O=C(O)C1CCCCN1S(=O)(=O)c1ccccc1 (centres undefined) | i | -2 | 4 | -4
O=C1NC[C@@H](Cc2cccc3ccccc23)N(CCc2cccc(F)c2)C1=O | i | 0 | 4 | 54*
Cc1ccc(/C=N/NC(=O)c2nnn(-c3nonc3N)c2CSc2ccccc2)cc1 | i | 4 | 2 | 3
S=c1[nH]nc(-c2cc(-c3ccccc3)n[nH]2)n1/N=C/c1ccc(Cl)c(Cl)c1 | i | 2 | 9 | 72*
Cc1nnc(SCCn2c(N3CCC(C)CC3)nc3c2c(=O)[nH]c(=O)n3C)s1 | + | -3 | -1 | -3
CCCCCCSc1ccc(-c2nc3ccc(Cl)cn3c2NC2CCCCC2)cc1 | + | -1 | 13 | 12
COc1ccccc1N(CC(=O)NCc1ccccc1)S(=O)(=O)c1cccs1 | i | -4 | 7 | 1
CCN(CC)CCOC(=O)c1ccc(N/C=C(/C#N)c2nc(-c3cccc(OC)c3)cs2)cc1 | i | 3 | 5 | -2
COc1ccc(/C=c2\s/c(=C/C(=O)c3ccc(C)cc3)[nH]c2=O)c(OC)c1 | + | 2 | 36 | -37
CC[C@@H]1C(c2ccccc2)=NN(c2ccccc2)[C@H]1C(=O)N1CCOC1=O | + | 1 | 2 | 1
Cc1ccc(NC(=O)Cn2c(O)c(N=NS(=O)(=O)c3ccc(C)cc3)c3ccccc32)cc1 | i | 56* | -1 | -4
COc1ccccc1CNC(=O)C1CCN(S(=O)(=O)N2CCCCC2)CC1 | i | -7 | -2 | 2
COc1ccc(Br)cc1/C=N/n1c(COc2ccccc2)n[nH]c1=S | i | -15 | 0 | -1
Nc1c(C(=O)Nc2ccc(S(=O)(=O)N3CCCC3)cc2)sc2nc3cc4c(cc3cc12)CCC4 | + | -2 | 5 | 7
Cc1ccc2nc(NC(=O)c3ccc(-c4nc5ccccc5s4)s3)sc2c1 | i | -5 | 69* | 52*
Cc1ccccc1S(=O)(=O)NC(=O)C1(C)CCN1C(=O)C(C)(C)c1ccccc1 (centres undefined) | i | 0 | 39* | 1
CN(C)S(=O)(=O)c1ccc(Cl)c(C(=O)Nc2nc3ccccc3[nH]2)c1 | i | 0 | 0 | 4
COc1ccccc1N(CC(=O)NCCc1ccccc1)C(=O)CCC(=O)Nc1ccccn1 | i | 17 | 0 | 6
N#Cc1c(C(F)(F)F)cc(-c2ccco2)nc1SCc1ccccn1 | + | -1 | 7 | 9
COc1cc2c(cc1OC)C(C)N(CCN1C(=O)c3ccccc3C1=O)CC2 (centres undefined) | + | 9 | 1 | 2
N#C/C(=C\c1ccc(Cl)cc1)c1nc(-c2ccco2)cs1 | + | 12 | -2 | -12
COc1cc(N2CCCC2)c(OC)cc1/C=C(/C#N)c1cccc(F)c1 | + | 5 | 89 | 54*
SMILES | Myeloid diff 2 | Granule exo inh | HNF4A DNA FP | CSN deneddyl inh
Cn1nc(C(F)(F)F)cc1-c1ccc(/C=C(\C#N)C(=O)c2ccccc2)s1 | i | 11 | 1 | 68*
Cc1cc(C(C)(C)C)c(OC(=O)[C@@H]2OC(c3ccccc3)=C[C@H]2c2ccccc2)c(C(C)(C)C)c1 | i | 4 | -2 | -4
COc1ccc(S(=O)(=O)NCC2CCC(C(=O)O)CC2)cc1 (centres undefined) | i | -14 | -2 | -2
CCc1cccc(CC)c1NC(=O)CN(CC(=O)O)CC(=O)O | i | -4 | -3 | 0
CCCCc1ccc(-c2csc(/C(C#N)=C/c3ccco3)n2)cc1 | + | 4 | 5 | 24
CCOc1ccc(N=Cc2ccc(N(C)C)cc2)c(O)c1 | i | -2 | -4 | 6
CCN1CCN(Cc2ccc(NC(=O)c3ccc(C)c(NC(=O)N4CCNC4=O)c3)cc2C(F)(F)F)CC1 | +! | -10 | -1 | 2
O=C(CSc1n[nH]c(-c2cccs2)n1)N1CCOCC1 | i | -3 | 2 | -4
CN1CCN(C(=O)c2ccc3c(c2)N(Cc2ccccc2F)C(=O)c2ccccc2S3=O)CC1 (centres undefined) | i | -2 | -2 | 6
Cc1cccc(C)c1NC(=O)C(c1ccccc1OC(F)(F)F)N1CCN(c2ccc(F)cc2)CC1 (centres undefined) | i | 0 | 1 | -3
CCC(CC)c1nnc(NC(=O)c2cc([N+](=O)[O-])ccc2N2CCCCC2)s1 | i | 0 | -1 | 47*
CC(/C=C\c1ccccc1)=C/C(=O)O | i | 0 | 1 | -3
COc1cc(C=NO)nc(-c2ccccn2)c1 | . | -18 | 1 | 1
O=S(=O)(c1ccc2c(c1)OCCO2)N1C[C@@H]2C[C@H]1CN2S(=O)(=O)c1c(F)cccc1F | i | -11 | 2 | 1
Cc1ccc(C(=O)N[C@H](C(=O)Nc2sccc2C(N)=O)C(C)C)cc1 | + | -20 | 3 | -2
CCCCn1cc(SCC(=O)O)c2ccccc21 | i | 4 | -5 | 59*
CSc1nc(-c2ccco2)cc(C(F)(F)F)c1C#N | i | -1 | 21 | -1
c1ccc2c(c1)NCC1CCCN21 (centres undefined) | + | -7 | 2 | 2
CC1CN(c2ncnc3c2oc2ccccc23)CC(C)O1 (centres undefined) | i | -6 | -2 | -2
CC(C)[C@H](NS(=O)(=O)c1ccccc1F)C(=O)NC1CCCCC1 | i | -2 | 2 | -4
CC(=O)N1CCN(c2ccc(N)cc2)CC1 | i | -1 | -28 | -4
Cn1cc(C(=O)c2ccccc2C(=O)O)cc1C(=O)C(Cl)(Cl)Cl | i | -5 | 1 | 43*
COc1ccc(C(=O)C2CCCN(C(=O)c3c4c(nn3C)CCCC4)C2)cc1F (centres undefined) | + | -12 | 1 | 2
COC(=O)[C@@]12C[C@@H](CC(=O)NCCCCc3ccccc3)C(=O)N(Cc3ccc4c(c3)OCO4)C1=CCC(C)(C)C2 | + | 7 | 1 | -3
CC1(C)C(=O)Nc2ccccc2N1C(=O)COc1ccccc1C#N | ? | -2 | -4 | -3
COc1ccc(CCNC(=O)c2cc(-c3ccccc3O)n[nH]2)cc1OC | i | 2 | -2 | 0
N#CCCN(Cc1ccccc1)C(=O)CCC(=O)c1ccc(F)cc1 | i | -1 | 6 | 2
C[n+]1c2n(c3ccccc31)N=C(c1ccc(Cl)cc1)CS2 | + | -1 | 5 | 3
CCn1c2ccccc2c2cc(NC(=O)c3cccc(OC)c3OC)ccc21 | + | -2 | 1 | 2
O=C1C2=C(NC(=S)NC2c2ccc(Cl)cc2)NC(c2ccc(Cl)cc2)N1c1ccc(Cl)cc1 (centres undefined) | + | 17 | 3 | 2
